Published values collected from several papers.
Lines come from different studies, so protocols differ.
Organism: Staphylococcus aureus
Effect on: microbial growth

Compound | method | strain | time | notes | MIC
COc1cc(Cc2cnc(N)nc2N)cc(OC)c1OC | broth dilution |  |  |  | ~16.6 µM
Clc1ccc(Cn2c(-c3ccc(Cl)cc3)nc3ccccc32)cc1 | broth dilution | ATCC43300 MRSA |  | drug-resistant strain | 16 µg/mL
CC[C@H]1OC(=O)[C@H](C)[C@@H](O[C@H]2C[C@@](C)(OC)[C@@H](O)[C@H](C)O2)[C@H](C)[C@@H](O[C@@H]2O[C@H](C)C[C@H](N(C)C)[C@H]2O)[C@](C)(O)C[C@@H](C)C(=O)[C@H](C)[C@@H](O)[C@]1(C)O |  | USA300 |  |  | 32 µg/mL
CNC(=O)c1cc(Sc2ccc(NC(=S)Nc3ccc(Cl)c(C(F)(F)F)c3)cc2)ccn1 |  | NCTC8325 |  |  | 3 µM
CCC(CC)c1cc(CCN2CCCN(Cc3ccc(C(F)(F)F)cc3)CC2)nc(-c2ccncc2)n1 |  | ATCCBAA41 |  | drug-resistant strain, clinical isolate | 6 µg/mL
C/C(=C\C(=O)OCCCCCCCCC(=O)O)C[C@@H]1OC[C@H](C[C@@H]2O[C@H]2[C@@H](C)[C@H](C)O)[C@@H](O)[C@H]1O |  | MRSA |  | drug-resistant strain | 0.5 µM
O=C(CCCCc1ccccc1)CP(=O)(O)O |  | ATCC33591 MRSA |  | drug-resistant strain | > 200 µg/mL
Oc1cccc(-c2nc3ccccc3[nH]2)c1 | broth dilution | ATCC43300 MRSA |  | drug-resistant strain | 128 µg/mL
O=C(CCCCC1CCCCC1)NP(=O)(O)O |  | ATCC33591 MRSA |  | drug-resistant strain | > 200 µg/mL
Clc1ccccc1-c1nc2ccccc2[nH]1 | broth dilution | ATCC43300 MRSA |  | drug-resistant strain | 128 µg/mL
CNC(=O)c1cc(Oc2ccc(NC(=O)Nc3cccc(C(F)(F)F)c3)cc2)ccn1 |  | NCTC8325 |  |  | > 100 µM
Cc1ccc2[nH]c3c(c2c1)CCCC3NCCc1ccc(Br)cc1 (centres unmarked) | broth dilution | ATCC29213 |  |  | 4 µg/mL
Cc1ccc2nc(-c3ccncc3)[nH]c2c1 | broth dilution | ATCC43300 MRSA |  | drug-resistant strain | 128 µg/mL
CCCCCCCCCC(=O)N[C@@H](Cc1c[nH]c2ccccc12)C(=O)N[C@H](CC(N)=O)C(=O)N[C@@H](CC(=O)O)C(=O)N[C@@H]1C(=O)NCC(=O)N[C@@H](CCCN)C(=O)N[C@@H](CC(=O)O)C(=O)N[C@H](C)C(=O)N[C@@H](CC(=O)O)C(=O)NCC(=O)N[C@H](CO)C(=O)N[C@@H]([C@H](C)CC(=O)O)C(=O)N[C@@H](CC(=O)c2ccccc2N)C(=O)O[C@@H]1C | broth dilution | USA300 |  | drug-resistant strain | 0.5 µg/mL
CNC(=O)c1cc(Oc2ccc(NC(=S)Nc3ccc(Cl)c(C(F)(F)F)c3)cc2)ccn1 |  | NCTC8325 |  |  | 10 µM
CN[C@H](CC(C)C)C(=O)N[C@H]1C(=O)N[C@@H](CC(N)=O)C(=O)N[C@H]2C(=O)N[C@H]3C(=O)N[C@H](C(=O)N[C@H](C(=O)O)c4cc(O)cc(O)c4-c4cc3ccc4O)[C@H](O)c3ccc(c(Cl)c3)Oc3cc2cc(c3O[C@@H]2O[C@H](CO)[C@@H](O)[C@H](O)[C@H]2O[C@H]2C[C@](C)(N)[C@H](O)[C@H](C)O2)Oc2ccc(cc2Cl)[C@H]1O | broth dilution | ATCC29213 |  |  | 1 µg/mL
COC(=O)c1cc(-c2cccc(NC(=O)Nc3ccc(F)c(F)c3)c2)on1 | broth dilution | ATCC29213 |  |  | > 64 µg/mL
CN[C@H](CC(C)C)C(=O)N[C@H]1C(=O)N[C@@H](CC(N)=O)C(=O)N[C@H]2C(=O)N[C@H]3C(=O)N[C@H](C(=O)N[C@H](C(=O)O)c4cc(O)cc(O)c4-c4cc3ccc4O)[C@H](O)c3ccc(c(Cl)c3)Oc3cc2cc(c3O[C@@H]2O[C@H](CO)[C@@H](O)[C@H](O)[C@H]2O[C@H]2C[C@](C)(N)[C@H](O)[C@H](C)O2)Oc2ccc(cc2Cl)[C@H]1O | broth dilution | 25923 |  |  | 0.78 µM
COC(=O)c1cc(-c2ccc(OC)c(NC(=O)Nc3ccc(Cl)c(Cl)c3)c2)on1 | broth dilution | ATCC29213 |  |  | > 64 µg/mL
CCCCCCCCCCCCCCCC(=O)CP(=O)(O)O |  | ATCC33591 MRSA |  | drug-resistant strain | 100 µg/mL
CC(=O)O[C@H]1C[C@@]2(C)[C@@H](C[C@@H](O)[C@H]3[C@@]4(C)CC[C@@H](O)[C@@H](C)[C@@H]4CC[C@@]32C)/C1=C(\CCC=C(C)C)C(=O)O |  | ATCCBAA1721 |  |  | 8 µg/mL
COC(=O)c1cc(-c2cccc(NC(=O)NCc3ccccc3)c2)on1 | broth dilution | ATCC29213 |  |  | > 64 µg/mL
COc1cccc(-c2nc3ccccc3[nH]2)c1 | broth dilution | ATCC43300 MRSA |  | drug-resistant strain | 512 µg/mL
CN[C@H](CC(C)C)C(=O)N[C@H]1C(=O)N[C@@H](CC(N)=O)C(=O)N[C@H]2C(=O)N[C@H]3C(=O)N[C@H](C(=O)N[C@H](C(=O)O)c4cc(O)cc(O)c4-c4cc3ccc4O)[C@H](O)c3ccc(c(Cl)c3)Oc3cc2cc(c3O[C@@H]2O[C@H](CO)[C@@H](O)[C@H](O)[C@H]2O[C@H]2C[C@](C)(N)[C@H](O)[C@H](C)O2)Oc2ccc(cc2Cl)[C@H]1O |  | NEWMAN |  |  | 1 µg/mL

Compound | method | strain | time | notes | MIC
COC(=O)c1cc(-c2cccc(NC(=O)Nc3cccc(Br)c3)c2)on1 | broth dilution | ATCC29213 |  |  | > 64 µg/mL
CC1(C)CC[C@]2(C(=O)O)CC[C@]3(C)C(=CC[C@@H]4[C@@]5(C)CC[C@H](O)C(C)(C)[C@@H]5CC[C@]43C)[C@@H]2C1 |  | 252 |  |  | 256 µg/mL
COC(=O)c1cc(-c2cccc(NC(=O)Nc3ccc(C)cc3)c2)on1 | broth dilution | ATCC29213 |  |  | > 64 µg/mL
Cc1ccc2nc(-c3ccc(N(C)C)cc3)[nH]c2c1 | broth dilution | ATCC43300 MRSA |  | drug-resistant strain | 128 µg/mL
O=[N+]([O-])c1ccc(/C=N/Nc2nc(Nc3ccccc3)nc(Nc3ccccc3)n2)o1 |  | ATCC43300 |  |  | 2.4 µM
CCC1C(=NOCc2cn(-c3ccccc3)nn2)CC(c2ccccc2)OC1c1ccccc1 (centres unmarked) | broth dilution | MTCC96 | 24 h |  | 50 µg/mL
c1cncc(-c2nc3ccccc3[nH]2)c1 | broth dilution | ATCC43300 MRSA |  | drug-resistant strain | 256 µg/mL
COc1ccc(OS(=O)(=O)NC(=O)CCCCc2ccccc2)cc1 |  | ATCC33591 MRSA |  | drug-resistant strain | > 200 µg/mL
CC1(C)S[C@@H]2[C@H](NC(=O)Cc3ccccc3)C(=O)N2[C@H]1C(=O)O |  | USA300 |  |  | 128 µg/mL
Cc1cccc2nc(-c3ccc([N+](=O)[O-])o3)[nH]c12 | broth dilution | ATCC700699 MRSA |  | drug-resistant strain | 2 µg/mL
O=C(CCCCC1CCCCC1)CP(=O)(O)O |  | ATCC33591 MRSA |  | drug-resistant strain | > 200 µg/mL
COc1ccc(-c2nc3ccccc3n2Cc2ccccc2)cc1OC | broth dilution | ATCC43300 MRSA |  | drug-resistant strain | 8 µg/mL
COC(=O)c1cc(-c2cccc(NC(=S)Nc3cc(C(F)(F)F)cc(C(F)(F)F)c3)c2)on1 | broth dilution | ATCC29213 |  |  | 8 to 16 µg/mL
CO[C@H]1[C@H](O[C@H]([C@H]2O[C@@H](n3ccc(=O)[nH]c3=O)[C@H](O)[C@@H]2O)[C@H](NCCCNC(=O)[C@@H](NC(=O)[C@@H](NC(=O)N[C@H](C(=O)O)C(C)C)[C@@H]2CCN=C(N)N2)[C@@H](OC(=O)CCCCC(C)C)C(C)C)C(=O)O)O[C@H](CN)[C@H]1O |  | NEWMAN |  |  | > 32 µg/mL
COC(=O)c1cc(-c2cccc(NC(=S)Nc3ccc(Cl)cc3)c2)on1 | broth dilution | ATCC29213 |  |  | > 64 µg/mL
COc1cccc(OC)c1C(=O)N[C@@H]1C(=O)N2[C@@H]1SC(C)(C)[C@@H]2C(=O)O |  | ATCCBAA1720 |  | drug-resistant strain, clinical isolate | > 64 µg/mL
CN[C@H](CC(C)C)C(=O)N[C@H]1C(=O)N[C@@H](CC(N)=O)C(=O)N[C@H]2C(=O)N[C@H]3C(=O)N[C@H](C(=O)N[C@H](C(=O)O)c4cc(O)cc(O)c4-c4cc3ccc4O)[C@H](O)c3ccc(c(Cl)c3)Oc3cc2cc(c3O[C@@H]2O[C@H](CO)[C@@H](O)[C@H](O)[C@H]2O[C@H]2C[C@](C)(N)[C@H](O)[C@H](C)O2)Oc2ccc(cc2Cl)[C@H]1O | broth dilution | ATCCBAA44 |  | drug-resistant strain | 1 µg/mL
COC(=O)c1cc(-c2cccc(NC(=O)Nc3cc(OC)ccc3OC)c2)on1 | broth dilution | ATCC29213 |  |  | > 64 µg/mL
CN(C)[C@@H]1C(O)=C(C(N)=O)C(=O)[C@@]2(O)C(O)=C3C(=O)c4c(O)cccc4[C@@](C)(O)[C@H]3C[C@@H]12 |  | USA300 |  |  | 256 µg/mL
CCN1CCN(C(=O)Cc2ccc(Nc3ncc(F)c(Nc4ccc(C(=O)Nc5ccccc5Cl)cc4)n3)cc2)CC1 |  | NCTC8325 |  |  | > 30 µM
CN[C@H](CC(C)C)C(=O)N[C@H]1C(=O)N[C@@H](CC(N)=O)C(=O)N[C@H]2C(=O)N[C@H]3C(=O)N[C@H](C(=O)N[C@H](C(=O)O)c4cc(O)cc(O)c4-c4cc3ccc4O)[C@H](O)c3ccc(c(Cl)c3)Oc3cc2cc(c3O[C@@H]2O[C@H](CO)[C@@H](O)[C@H](O)[C@H]2O[C@H]2C[C@](C)(N)[C@H](O)[C@H](C)O2)Oc2ccc(cc2Cl)[C@H]1O |  | ATCC33592 |  | drug-resistant strain | 0.39 µg/mL
O=C(CCCCCCCCCCOc1ccccc1)NP(=O)(O)O |  | ATCC33591 MRSA |  | drug-resistant strain | 100 µg/mL
Cc1ccc2[nH]c3c(c2c1)CCCC3NCCc1ccc(O)cc1 (centres unmarked) | broth dilution | MRSA USA300 |  |  | 16 µg/mL
